Converted amounts (≈) assume the structure as drawn.
What was measured:
[1] = Ratio of EC50 for human HepG2 cells to EC50 for Plasmodium falciparum K1 infected in human erythrocytes
[2] = Ratio of EC50 for human HepG2 cells to EC50 for Plasmodium falciparum 3D7 infected in human erythrocytes
[3] = Dissociation constant, pKa of the compound; assay type: physicochemical
[4] = Solubility of the compound at pH 7.4 after 18 hrs by UV spectroscopic analysis; assay type: physicochemical; conditions: buffer
Summary of the method: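 Kinetic solubility. A 10 mM stock is diluted 1:100 into PBS pH 7.4 and incubated 18 h at room temperature, then filtered; the filtrate is mixed 1:1 with 1-propanol. UV spectrum (250–500 nm) compared by AUC with a 1-propanol/PBS reference. Single experiment in triplicate.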

[5] = Permeability of the compound at pH 7.4 after 30 mins by PAMPA; assay type: ADME; conditions: read-out: permeability
Summary of the method: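 PAMPA at pH 7.4. A 10 mM DMSO stock is diluted into system solution buffer; its UV spectrum serves as reference. Membrane painted with GIT lipid, acceptor chamber holds acceptor solution buffer. Sandwich stirred for 30 min, aqueous boundary layer set to 40. Donor and acceptor UV spectra read at 250–500 nm. Permeability coefficient from the AUCs of reference, donor and acceptor. Single experiment in triplicate.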

[6] = tested on: Plasmodium falciparum; experiment: Ratio of EC50 for chloroquine-resistant Plasmodium falciparum K1 infected in human erythrocytes to EC50 for chloroquine-sensitive Plasmodium falciparum 3D7 infected in human erythrocytes; assay type: functional
[7] = tested on: HepG2; experiment: Cytotoxicity against human HepG2 cells assessed as intracellular ATP level after 72 hrs by Celltiter-Glo luminescent assay; assay type: cell-based; conditions: HepG2, 72 h
[8] = tested on: Plasmodium falciparum; experiment: Antimalarial activity against chloroquine-resistant Plasmodium falciparum K1 infected in human erythrocytes assessed as reduction in parasitemia after 72 hrs by spectrophotometry; assay type: functional, organism-based; conditions: K1, 72 h
[9] = tested on: Plasmodium falciparum; experiment: Antimalarial activity against chloroquine-sensitive Plasmodium falciparum 3D7 infected in human erythrocytes assessed as reduction in parasitemia after 72 hrs by spectrophotometry; assay type: functional, organism-based; conditions: 3D7, 72 h

Row | Structure (SMILES) | Ratio EC50 [1] | Ratio EC50 [2] | pKa [3] | solubility at 18 h [4] | Papp at 0.5 h [5] | Ratio EC50 [6] | EC50 [7] | EC50 [8] | EC50 [9]
1 | c1ccc(CCc2ccc3c(NCCCNCc4ccco4)ccnc3c2)cc1 | 5.5 | 347.8 | 9.47 | 4.2 µM (≈ 1.62 µg/mL) | 23 ×10⁻⁶ cm/s | 63.7 | 16000 nM | 2930 nM | 46 nM
2 | COc1ccc(-c2ccc3c(NCCCNCc4ccc5c(c4)OCO5)ccnc3c2)cc1 | 218.3 | 192.9 | 9.47 | 32 µM (≈ 14.1 µg/mL) | 237 ×10⁻⁶ cm/s | 0.9 | 5630 nM | 26 nM | 29 nM
3 | COc1ccc(F)cc1CNCCCNc1ccnc2cc(Oc3ccccc3OC)ccc12 | 7 | 293 | 9.28 | 14.5 µM (≈ 6.69 µg/mL) | 317 ×10⁻⁶ cm/s | 44 | 6400 nM | 960 nM | 22 nM
4 | COc1ccc(-c2ccc3c(NCCCNCc4ccco4)ccnc3c2)cc1 | 261.9 | 565.7 | 9.47 | 32 µM (≈ 12.4 µg/mL) | 237 ×10⁻⁶ cm/s | 2.2 | 6000 nM | 23 nM | 11 nM
5 | FC(F)(F)c1cccc(Cc2ccc3c(NCCCNCc4ccco4)ccnc3c2)c1 | 4.3 | 56.7 | 9.47 | 4.2 µM (≈ 1.85 µg/mL) | 23 ×10⁻⁶ cm/s | 13.2 | 3190 nM | 743 nM | 56 nM
6 | COc1ccc(Oc2ccc3c(NCCCNCc4cccc(OC)c4O)ccnc3c2)cc1 | 15 | 1347 | 9.28 | 14.5 µM (≈ 6.66 µg/mL) | 317 ×10⁻⁶ cm/s | 91.5 | 5500 nM | 375 nM | 4 nM
7 | FC(F)(F)c1cc(-c2ccc3c(NCCCNCc4ccco4)ccnc3c2)cc(C(F)(F)F)c1 | 2.5 | 8.5 | 9.47 | 32 µM (≈ 15.8 µg/mL) | 237 ×10⁻⁶ cm/s | 3.4 | 2410 nM | 972 nM | 285 nM
8 | COc1cccc(CNCCCNc2ccnc3cc(C4CCCCC4)ccc23)c1O | 0.1 | 58.1 | 9.47 | 4.2 µM (≈ 1.76 µg/mL) | 23 ×10⁻⁶ cm/s | 864.9 | 1080 nM | 16000 nM | 19 nM
9 | COc1ccc(F)cc1CNCCCNc1ccnc2cc(Cc3ccc4c(c3)OCO4)ccc12 | 255.8 | 194.7 | 9.47 | 32 µM (≈ 15.2 µg/mL) | 237 ×10⁻⁶ cm/s | 0.8 | 6040 nM | 24 nM | 31 nM
10 | Fc1ccc(-c2ccc3c(NCCCNCc4ccco4)ccnc3c2)cc1 | 113.2 | 240.4 | 9.47 | 32 µM (≈ 12 µg/mL) | 237 ×10⁻⁶ cm/s | 2.1 | 7760 nM | 69 nM | 32 nM

— ChEMBL document CHEMBL1833887, “Synthesis and evaluation of 7-substituted 4-aminoquinoline analogues for antimalarial activity” (J Med Chem, 2011)
